We go through 13 molecules from publication PMC2292217 (The Journal of Experimental Medicine, 2008).

In data set [1] the test system is mice. Particulars: cited from earlier work.
Data set [2] has as its system peritoneal MΦs (PMΦs). In words: MΦ activation assay: LPS/IFN-γ–induced inflammatory cytokine expression. The class given is cell-based, mouse (C57BL/6). Particulars: for Antiinflammatory activity in the MΦ activation assay (in words): PMΦs, peptides 0.1 pM–100 nM, LPS/IFN-γ 15 h.
The test system of data set [3] is C57Bl6/J mice. In words: Zymosan-induced peritonitis. The class given is in vivo, mouse. Particulars: for Protection in vivo as judged by neutrophil and monocyte levels (in words): same dose and time as C15 (0.32 ng/kg i.p. 1 h before zymosan), 4 h. The method in brief: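 C57BL6/J mice received test peptide i.p. (8 pg/mouse, ∼0.32 ng/kg, in 500 μl) or PBS, either 1 h before or 2 h after 10 μg zymosan A i.p. Peritoneal lavage with PBS-3 mM EDTA was done at 2–48 h. Cells were counted, Fc-blocked, stained for 7/4 and Ly-6G, and typed by FACS: neutrophils 7/4high Ly-6Ghigh, monocytes 7/4high Ly-6Glow. Six to eight mice per treatment.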

For data set [4], the system named is ChemR23−/− PMΦs. Kind of data set: MΦ activation assay in MΦs from ChemR23−/− mice. It counts as cell-based, mouse. Particulars: 0.1–1 pM, 1 h pretreatment, LPS/IFN-γ 15 h; ELISA. In general terms: In an ELISA, binding on a coated surface is turned into a signal by an enzyme label.
Data set [5] concerns ChemR23−/− PMΦs. Kind of data set: MΦ chemotaxis assay with ChemR23 KO MΦs. The class given is cell-based, mouse. Particulars: MΦs from ChemR23−/− mice, 4 h migration.
Data set [6] deals with peritoneal MΦs (PMΦs). In words: MΦ chemotaxis assay. The class given is cell-based, mouse. Particulars: 25 ng/ml, positive control, 4 h; mean ± SEM, n = 4 independent experiments. In short, it runs like this: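 Bio-Gel-elicited peritoneal MΦs (4 × 10^5) from wild-type or ChemR23−/− mice were placed on 8-μm-pore membranes in RPMI/25 mM Hepes/0.1% BSA. They migrated 4 h toward test peptide, 25 ng/ml RANTES (positive control) or serum-free medium. For Gαi blockade, cells were pretreated 30 min with 200 ng/ml PTX. Migrated nuclei were formalin-fixed, DAPI-stained and imaged, with ≥3 replicate wells per treatment. Migration index = treatment threshold area ÷ serum-free area; n = 4 experiments.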

Data set [7] deals with wild-type Bio-Gel–elicited peritoneal cells. Kind of data set: Calcium flux in wild-type cells. The class given is cell-based, mouse. Particulars: Fura-PE3/AM. In short, it runs like this:
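Cells from mice 4 d after Bio-Gel elicitation were suspended at 10^7 cells/ml in HBSS with CaCl2/MgCl, 0.5% BSA and 10 mM Hepes. They were loaded with 2 μM Fura-PE3/AM for 45 min at room temperature, then washed twice. 3 × 10^6 cells were added to prewarmed 37°C buffer in a cuvette. After at least 60 s, fluorescence was recorded at excitation 340/380 nm and emission 510 nm.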

Data set [8] concerns Bio-Gel–elicited peritoneal cells from ChemR23 KO mice. In words: Calcium flux in ChemR23 KO cells. The class given is cell-based, mouse. Particulars: Fura-PE3/AM. A general note: A change in cytosolic calcium serves as a functional read-out for many receptors and channels.
Data set [9] deals with MΦs. In words: Cell viability, MTS assay. It counts as cell-based, mouse. Particulars: MTS assay (Promega). For orientation: Formazan colour is commonly taken as a measure of viable cells.
[10] abbreviates: 0.32 ng/kg i.p. 1 h before zymosan, lavage fluid at 4 h.
The mark [11] stands for this setting: time course, 8 pg/mouse i.p. 1 h before zymosan, 4 h after zymosan, FACS.
Where [12] appears, read: classically activated PMΦs, quantitative RT-PCR normalized to HPRT.

`CC[C@@H](O)/C=C/C=C\C[C@@H](O)/C=C/C=C/C=C\[C@@H](O)CCCC(=O)O` [RvE1, resolvin E1]: in data set [1] (300 ng/mouse i.p. (12 μg/kg)), the “Reduction of PMN numbers in peritoneal exudates” value is on record as “up to 25%”.
Regarding `C[C@@H]1C[C@H]2[C@@H]3CCC4=CC(=O)C=C[C@]4(C)[C@@]3(F)[C@@H](O)C[C@]2(C)[C@@]1(O)C(=O)CO` [dexamethasone], in [1] (30 μg/mouse (1.2 mg/kg)), the “Suppression of monocyte and neutrophil influx” value was 50%.
AGEDPHGYALPGQAA [C15-M]: in data set [2], the “Antiinflammatory activity in the MΦ activation assay (in words)” value (“Antiinflammatory activity” below) was “devoid of antiinflammatory activity”. Besides, the “Protection in vivo as judged by neutrophil and monocyte levels (in words)” value in [3] is “not protective”.
As for AGEDPHGYFLPGQFA [C15], in [4], the “Suppression of proinflammatory mediator production by ChemR23 KO MΦs (in words)” value is recorded as “unable to suppress”. Also, the “Chemotactic effect in ChemR23 KO MΦs (in words)” value (from here on “Chemotactic effect”) in data set [5] is on record as “completely ablated”. Moreover, the “Effect at 4 pg/mouse (in words)” value in data set [3] (4 pg/mouse (∼0.16 ng/kg) i.p., 4 h after zymosan) is on record as “significant antiinflammatory effects”. Further, the “Decrease in monocyte recruitment, C15 post-zymosan” value in [3] (8 pg i.p. 2 h after zymosan, 4 h after zymosan) worked out at 42%. The “Peritoneal monocyte levels, C15 post-zymosan” value in data set [3] (8 pg i.p. 2 h after zymosan, lavage 4 h after zymosan, zymosan alone 0.69 × 10^6) is on record as 0.42 × 10^6 cells. In [3] (8 pg i.p. 2 h after zymosan, lavage 4 h after zymosan, zymosan alone 1.9 × 10^6), the “Peritoneal neutrophil numbers, C15 post-zymosan” value is 0.83 × 10^6 cells. For the same molecule, in [3] (setting [10]), the “Reduction of peritoneal IL-1β expression” value was found to be 67%, the “Reduction of peritoneal IL-6 expression” value is reported as 67%, the “Reduction of peritoneal JE expression” value is given as 59% and the “Reduction of peritoneal KC expression” value worked out at 38%. Moreover, the “Reduction of peritoneal TNF-α expression” value in data set [3] (setting [10]) came to 51%. For the same molecule, the “Rate of monocyte influx” value in [3] (2–4 h after zymosan, 8 pg/mouse i.p. pretreatment, zymosan alone 0.51 × 10^6) is 0.18 × 10^6 cells/h. In addition, in data set [3] (time course, 8 pg/mouse i.p. 1 h before zymosan), the “Magnitude of peak neutrophilia relative to zymosan-challenged mice” value is recorded as roughly 50%. In data set [3] (time course, 8 pg/mouse i.p. 1 h before zymosan, 2 h after zymosan, FACS), the “Suppression of neutrophil infiltration, 2 h” value is listed as 50%. In addition, in data set [3] (setting [11]), the “Suppression of monocyte levels, 4 h” value came to 63% and the “Suppression of neutrophil infiltration, 4 h” value came out at 66%. Also, the “Suppression of monocyte levels, 8 h” value in data set [3] (time course, 8 pg/mouse i.p. 1 h before zymosan, 8 h after zymosan, FACS) was 61%. Further, the “Suppression of neutrophil infiltration, 24 h” value in data set [3] (time course, 8 pg/mouse i.p. 1 h before zymosan, 24 h after zymosan, FACS) was 50%. Also, the “Suppression of monocyte levels, 48 h” value in [3] (time course, 8 pg/mouse i.p. 1 h before zymosan, 48 h after zymosan, FACS) is on record as 64%. The “Peak peritoneal neutrophil number” value in data set [3] (time course, 8 pg/mouse i.p. 1 h before zymosan, zymosan alone 1.25 × 10^6) was 0.62 × 10^6 cells.
Consider ELSETQRRSLQVALEEFHK [N19], for which the “Antiinflammatory activity” value in data set [2] is “devoid of antiinflammatory activity”.
Still for that read-out and setting: then FSRALRTK [C8], with “no detectable antiinflammatory activity”.
Regarding GLFHDQAGPPAGYEF [C15-S], the “Antiinflammatory activity” value in [2] is reported as “devoid of antiinflammatory activity”. Besides, the “Protection in vivo as judged by neutrophil and monocyte levels (in words)” value in data set [3] is “not protective”.
As to KPECTIKPNGRRRKCLACIK [M20], the “Antiinflammatory activity” value in data set [2] is “devoid of antiinflammatory activity”.
On the same count and under the same terms, the entry for PHGYFLPGQFA [C11] is “devoid of antiinflammatory activity”; for RALRTK [C6] it is “no detectable antiinflammatory activity”.
fMLP [reference compound]: the “Chemotactic effect” value in data set [5] is “unaffected”.

B1: RANTES: CC chemokine, positive control in chemotaxis (25 ng/ml; 3 nM) (protein, UniProt P13501 24-91, looked up)
C-C motif chemokine 5: SPYSSDTTPCCFAYIARPLPRAHIKEYFYTSGKCSNPAVVFVTRKNRQVCANPEKKWVREYINSLEMS
B1: the Migration index in [6] amounted to 6 ± 0.59. In addition, in data set [5], the “Chemotactic effect” value is “unaffected”.

B2: Chemerin: recombinant murine chemerin (R&D Systems), chemotactic protein that binds ChemR23 (protein, UniProt Q9DD06 21-156, looked up)
Retinoic acid receptor …: EPELSETQRRSLQVALEEFHKHPPVQLAFQEIGVDRAEEVLFSAGTFVRLEFKLQQTNCPKKDWKKPECTIKPNGRRRKCLACIKMDPKGKILGRIVHCPILKQGPQDPQELQCIKIAQAGEDPHGYFLPGQFAFS
Take B2: in data set [2] (setting [12]), the “Induction of IL-10 mRNA expression” value stood at 10 fold and the “Induction of TGF-β mRNA expression” value is given as “twofold”. In data set [5], the “Chemotactic effect” value is on record as “completely ablated”. For the same molecule, in data set [7], the “Calcium flux (in words)” value is “induce calcium flux”. Also, the “Calcium flux (in words)” value in data set [8] was “failed to do so”. The “Effect on cell viability (in words)” value in [9] is on record as “not found to affect cell viability adversely”.
